Measurements of several laboratories.
Protocols differ between the studies behind these lines. pIC50: −log10 of the molar value. Converted amounts (≈) assume the structure as drawn.

The pIC50 of `N#Cc1ccc(-c2cc(COc3cc(C(F)(F)F)nc4ccccc34)on2)cc1` is reported as 4.36 (DND41; cell growth or viability, MTS; 72 h).
With `CC(=O)NC[C@H]1CN(c2ccc(N3CCOCC3)c(F)c2)C(=O)O1` the MIC90 was 1 µg/mL (≈ 2.96 µM) (Streptococcus agalactiae; microbial growth; clinical isolate).
For `N#CC(=C1C=CC(=NOC(=O)OCc2ccccc2)C=C1)c1ccccc1`, the MFC was 256 µg/mL (≈ 718 µM) (Candida tropicalis; microbial killing, broth dilution; ATCC13803; 48 h).
`CN[C@H](CC(C)C)C(=O)N[C@H]1C(=O)N[C@@H](CC(N)=O)C(=O)N[C@H]2C(=O)N[C@H]3C(=O)N[C@H](C(=O)N[C@H](C(=O)O)c4cc(O)cc(O)c4-c4cc3ccc4O)[C@H](O)c3ccc(c(Cl)c3)Oc3cc2cc(c3O[C@@H]2O[C@H](CO)[C@@H](O)[C@H](O)[C@H]2O[C@H]2C[C@](C)(N)[C@H](O)[C@H](C)O2)Oc2ccc(cc2Cl)[C@H]1O` has an MIC90 of 0.5 µg/mL (≈ 0.345 µM) (Streptococcus agalactiae; microbial growth; clinical isolate).
With `FC(F)(F)c1cc(OCc2cc(-c3ccccc3)no2)c2ccccc2n1` the pIC50 was 4.19 (DND41; cell growth or viability, MTS; 72 h).
With `CC(=O)ON=C1C=CC(=C(C#N)c2ccccc2)C=C1` the MIC was 2 µg/mL (Candida tropicalis; microbial growth, broth dilution; ATCC13803; 48 h).
The pIC50 of `O=c1cc(OCc2cc(-c3ccc(Cl)cc3Cl)no2)c2ccccc2o1` is reported as under 4.00 (DND41; cell growth or viability, MTS; 72 h).
`OC(Cn1cncn1)(Cn1cncn1)c1ccc(F)cc1F` has an MIC of 2 µM (Candida tropicalis; microbial growth, broth dilution; CGMCC2; 48 h).
For `CC[C@H]1OC(=O)[C@H](C)[C@@H](O[C@H]2C[C@@](C)(OC)[C@@H](O)[C@H](C)O2)[C@H](C)[C@@H](O[C@@H]2O[C@H](C)C[C@H](N(C)C)[C@H]2O)[C@](C)(O)C[C@@H](C)/C(=N\OCOCCOC)[C@H](C)[C@@H](O)[C@]1(C)O`, the MIC90 was 8 µg/mL (≈ 9.56 µM) (Streptococcus agalactiae; microbial growth; clinical isolate).
For `CC(=O)N1CCN(c2ccc(OCC3COC(Cn4ccnc4)(c4ccc(Cl)cc4Cl)O3)cc2)CC1` (stereo not shown), the MIC was 8 µg/mL (Candida tropicalis; microbial growth, broth dilution; ATCC13803; 48 h).
